Compounds with a hit are over-represented: about 1.9% of the library has one in this group of screens.
bCat nuc transl: modulators of beta-catenin nuclear translocation, primary screen, imaging, HeLa cells, immunofluorescence, high-content. nuclear translocation activity, % at 5 µM. 190,000 compounds, 0.3% hits;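 active = nuclear translocation activity above 50% at 5 µM, with a well cell count of 50 or more; inconclusive = wells under 50 cells across six images, flagged as toxic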;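 also: per-cell ratio of nuclear to cytoplasmic median beta-catenin stain intensity; plate controls were DMSO negative control for no effect and GSK-3 inhibitor IX positive control for full effect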
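Test system: human HeLa cell line; Doses: 5 µM primary, 0.02–20 µM confirmation; Incubation: 24 h compound exposure, 37°C; Detection: beta-catenin immunofluorescence imaging with DAPI; Read-out: beta-catenin nuclear/cytoplasmic ratio, % activation.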
ROMK primary: ROMK potassium channel modulators, primary screen, cell-based, thallium flux, MLSMR library | ATP-sensitive inward rectifier potassium channel 1 (Homo sapiens), P48048 | Tet-inducible ROMK, thallium flux fluorescence; actives lie on both sides | B-score at 10 µM | 130,000 compounds, 2% hits | AID 1918, 2009;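 active = signal ratio slope over the read window, or its plate-corrected B-score, at least 3 SD from the plate mean, either direction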;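 also: B-score of the F/F0 ratio slope over 7 to 12 s after thallium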
Target sequence (P48048 whole entry, looked up): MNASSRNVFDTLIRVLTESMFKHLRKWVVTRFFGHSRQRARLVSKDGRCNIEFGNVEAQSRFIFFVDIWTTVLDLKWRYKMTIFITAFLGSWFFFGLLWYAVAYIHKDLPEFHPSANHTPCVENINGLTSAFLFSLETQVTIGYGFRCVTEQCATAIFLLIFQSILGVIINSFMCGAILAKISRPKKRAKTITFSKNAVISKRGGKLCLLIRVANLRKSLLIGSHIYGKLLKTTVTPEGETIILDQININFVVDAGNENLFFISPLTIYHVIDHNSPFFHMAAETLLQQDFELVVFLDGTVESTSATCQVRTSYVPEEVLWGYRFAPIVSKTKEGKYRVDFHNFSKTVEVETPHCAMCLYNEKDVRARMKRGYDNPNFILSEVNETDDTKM
MT stabilize HCS: microtubule stabilizers in HeLa cells, primary screen, imaging, high-content imaging; HeLa tubulin immunostaining HCS, 24 h; share of cells brighter than vehicle mean+2SD; 200,000 compounds, 0.83% hits; % tubulin-high responders, % at 10 µM;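 active = plate Z-score above 3 for both tubulin-high and condensed-nucleus cell shares, with cell loss under 80%, at 10 µM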;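 also: anti alpha tubulin signal scored within the nucleus-defined area of each cell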
ROMK hit retest: ROMK channel modulator hit retest, confirmation, cell-based, thallium flux, duplicate, resupplied hits; 3,000 compounds, 54% hits; shares compounds with ROMK primary; fluorescence ratio; hits give low values; normalized thallium flux (F/F0 slope) at 10 µM;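 active = Flux at 10 µM at least 3 SD below or above vehicle control mean in one or both replicates; inconclusive = no clear call, values can overlap the other calls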
An asterisk follows results filed as active; ? = inconclusive; nt = no result shown.

SMILES | bCat nuc transl | ROMK primary | MT stabilize HCS | ROMK hit retest
O=C(OCC(=O)N1N=C(c2ccc(Cl)cc2)CC1c1ccco1)c1ccco1 (configuration not stated) | -3.9 | -0.00694 | 0.3 | nt
O=C(O)c1ccc(NC2=C/C(=N/S(=O)(=O)c3ccccc3)c3ccccc3C2=O)cc1 | -1.5 | -3.42* | 1.7 | 0.0522*
CCOC(=O)n1c(=O)[nH]c2ccc(Br)cc21 | 0.8 | -0.211 | 3.4 | nt
COc1ccc(NC(=O)C2CCCC2)cn1 | -1.5 | -0.0341 | 2.4 | nt
CCOC(=O)C1CCCN(Cc2nc(Cc3ccccc3Cl)no2)C1 (configuration not stated) | 0.4 | -0.425 | 1.8 | nt
COc1ccc(Cn2nnnc2C(c2ccccc2Cl)N2CCN(C3CCCC3)CC2)cc1 (configuration not stated) | -2.2 | -4.85* | 5.3 | 0.0505*
Cc1[nH]nc2c1C(c1ccoc1)C(C#N)=C(N)O2 (configuration not stated) | nt | -3.19 | 1.6 | nt
COC(=O)c1c(C)oc2ccc(NS(=O)(=O)c3cccs3)cc12 | -0.8 | -4.01* | 4.9 | ?
O=C(NC1CCCC1)C(c1ccc(F)cc1)N(Cc1ccccc1Cl)C(=O)CCl (configuration not stated) | 4.8 | 0.336 | 2.5 | nt
CCOc1cccc(NC(=O)/C(C#N)=C/c2cccnc2)c1 | -0.8 | nt | nt | 0.0351*
CC(NS(=O)(=O)c1ccc(OCC(=O)Nc2cccc([N+](=O)[O-])c2)cc1)c1ccccc1 (configuration not stated) | -3.8 | nt | 2.8 | nt
COc1ccc(C(=O)C(CCC(CNC(C)(C)C)C(=O)c2ccc(OC)cc2)CNC(C)(C)C)cc1 (configuration not stated) | 13.2 | nt | 2.3 | 0.066*
CC(C)(C)c1cc(C(=O)NNC(=O)Nc2ccccc2)n(Cc2ccccc2)n1 | 4.0 | nt | nt | nt
CCOC(=O)N1CCN(C(=O)CCCCn2c(=S)[nH]c3ccsc3c2=O)CC1 | 0.0 | -0.114 | 2.7 | nt
COc1cccc(NC(=S)N(CCCN2CCC(C)CC2)Cc2cccs2)c1 | -1.2 | -3.45* | 4.2 | 0.0607*
O=C(O)c1ccccc1C(=O)N1CC=C(c2ccccc2)CC1 | 0.0 | nt | 1.8 | nt
O=C1C(Nc2ccc(O)cc2)=C/C(=N/S(=O)(=O)c2cccs2)c2ccccc21 | 0.4 | -0.536 | 4.7 | nt
Cc1ccc(S(=O)(=O)C(C#N)c2nc3ccccc3nc2N2CCC(C)CC2)cc1 (configuration not stated) | -2.2 | nt | 2.6 | 0.068*
CCOc1ccc(N=C2NC(=O)S/C2=C\c2ccc(N(C)C)cc2)cc1 | -1.1 | nt | 16.6 | nt
Cc1cccc(N)c1-c1c(C)cccc1N | 0.4 | 0.385 | 2.0 | nt
CCCNC(=O)Nc1nccs1 | -2.0 | 1.69* | 2.6 | ?
Cc1ccccc1NC(=O)N1c2ccccc2CC1C (configuration not stated) | -0.7 | -0.783 | 5.0 | nt
CCOC(=O)Cn1c(=N)n(CCOc2ccc(OC)cc2)c2ccccc21 | -0.2 | -2.62* | 1.9 | 0.0601*
Cc1cccc(NC(=S)N(CCN(C)C)Cc2cc3cc(C)cc(C)c3[nH]c2=O)c1 | -1.3 | -4.91* | 1.6 | 0.0605*
O=[N+]([O-])c1cc(S(=O)(=O)N2CCCCCC2)ccc1Cl | 0.6 | -3.87* | 5.4 | 0.0644*
SMILES | bCat nuc transl | ROMK primary | MT stabilize HCS | ROMK hit retest
COc1ccc2cc(C(=O)C3CCCN(C(=O)/C=C/c4ccccn4)C3)ccc2c1 (configuration not stated) | 0.7 | -0.768 | 2.2 | nt
Cc1c(C(=O)COC(C)(C)C)[nH]c2ccccc12 | -2.0 | nt | 3.4 | nt
O=C(CSc1nc(-c2ccncc2)nn1CC(=O)N1CCCCC1)NC1CCCC1 | -2.8 | -0.852 | 2.2 | nt
Cc1ccc(CN2CCC(c3nc4ccc(Cl)cc4[nH]3)CC2)cc1 | 2.1 | nt | 3.4 | ?
O=C(COc1ccccc1C(=O)NCc1ccncc1)Nc1ccc(Br)cc1 | 0.0 | -0.468 | 3.2 | nt
COc1cc(OC)cc(C(=O)Nn2cc(C(=O)Nc3ccc(F)cc3F)c3ccccc3c2=O)c1 | 0.7 | -0.344 | 2.5 | nt
CCOc1cc(C)c(Cl)cc1S(=O)(=O)NC1CC(C)(C)NC(C)(C)C1 | 1.7 | -3.66* | 2.5 | 0.0645*
Nc1nnc(CCS(=O)(=O)c2ccc(Br)cc2)s1 | -1.4 | 0.443 | 4.6 | nt
O=C(Nc1ccc(S(=O)(=O)Nc2nccs2)cc1)c1cc(-c2ccccc2Cl)nc2ccccc12 | -1.9 | 4.25* | 2.3 | 0.0882
COc1ccc(C[C@@H]2CN3C(=NC[C@@H]3C)N2CCNC(=O)c2ccc(C)c(Br)c2)cc1 | 0.0 | nt | 1.7 | nt
CN(C)c1nc(N)c2ncc(=S)[nH]c2n1 | -3.0 | -0.0721 | 6.6 | nt
Cc1ccc(SCCC(=O)NC2CC2)cc1 | 1.0 | 1.39 | 2.3 | nt
COc1ccc(Cn2cc(C(=O)c3ccccc3)c(=O)c3cc(OC)ccc32)cc1 | -1.7 | 0.1 | 23.3 | nt
Cc1csc2c(N3CCN(C(=O)Nc4ccccc4)CC3)ncnc12 | 0.5 | -0.559 | nt | nt
COc1ccccc1C(=O)O/N=C(\N)c1ccccn1 | 0.0 | nt | nt | 0.0834
O=S(=O)(Nc1nc2ccccc2nc1Nc1ccc(N2CCOCC2)cc1)c1cc(Cl)ccc1Cl | -1.4 | nt | 5.3 | 0.0571*
CCN1CCN(C(c2ccc(F)cc2)c2nnnn2Cc2ccc3c(c2)OCO3)CC1 (configuration not stated) | 0.2 | 0.259 | 4.6 | nt
COc1ccc(-n2cc(CNCCc3cnc[nH]3)c(-c3cccc(F)c3)n2)cc1 | -0.3 | -1.91* | 3.2 | 0.0607*
COc1cc(/C=N/c2oc(-c3ccccc3)cc2C#N)ccc1O | 14.3 | nt | 2.5 | nt
COC(=O)c1ccc2nc(C)cc(Nc3ccccc3C)c2c1 | -3.8 | nt | 4.5 | nt
CCC(=Nc1ccccc1O)C1=C(O)CC(c2ccccc2)CC1=O (configuration not stated) | 1.9 | nt | nt | nt
O=C(NC1CCCCC1)c1cc([N+](=O)[O-])ccc1N1CCCCC1 | -1.9 | nt | 4.2 | nt
Cc1cc2oc(C(=O)Nc3ccc(S(N)(=O)=O)cc3)c(C)c2cc1Cl | 1.2 | nt | 2.4 | nt
CCC(C)(C)c1ccc(OCCCC[n+]2cccc(C)c2C)c(C(C)(C)CC)c1 | 32.3 | nt | nt | 0.0369*
OCCSc1nc(N2CCOCC2)nc(N2CCOCC2)n1 | 0.8 | -0.122 | 3.0 | nt
CN1C(=O)/C(=C/c2ccccc2Cl)Sc2ccc(C(=O)NCc3cccnc3)cc21 | nt | -0.18 | 2.3 | nt
NC(=O)CCC(NS(=O)(=O)c1ccc(Cl)cc1)C(=O)NCc1ccccc1 (configuration not stated) | 1.7 | nt | 2.9 | nt
Cc1c(N2C(=O)/C(=C\C3CC=CCC3)SC2=S)c(=O)n(-c2ccccc2)n1C (configuration not stated) | -1.3 | -6.55* | 3.9 | 0.0378*
O=c1c2ccccc2c(-c2ccccc2)nn1-c1cc(Cl)cc(Cl)c1 | -0.2 | nt | nt | 0.0774
Cc1ccc(C(C(=O)NC2CCCCC2)N(C(=O)Cc2c[nH]c3ccccc23)c2ccccc2C)o1 (configuration not stated) | -0.5 | 0.512 | 1.6 | nt

Screening data from PubChem.
